Active and inactive are the calls of the source. The calls are words filed in the database; no cut-off is given here.
Legend:
[1] = target: Transient receptor potential cation channel subfamily M member 8 (Rattus norvegicus, UniProt Q8R455); test: Agonist activity at recombinant rat TRPM8 expressed in HEK293 cells assessed as increase in intracellular calcium accumulation by Fluo-4-AM probe-based spectrofluorimetric assay; type: cell-based; conditions: hek293
How it was run: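 HEK-293 cells stably expressing rat TRPM8 were loaded with Fluo-4-AM (4 µM, 0.02% Pluronic F-127) for 1 h at 25 °C in serum-free EMEM. They were then washed and suspended in Tyrode's buffer pH 7.4 in a stirred cuvette. [Ca2+]i fluorescence (ex 488/em 516 nm) was read before and after compound addition. Wild-type HEK-293 response was subtracted. Efficacy is expressed versus 4 µM ionomycin; EC50 comes from a sigmoidal fit.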

LNCaP = test: Cytotoxicity against human LNCAP cells assessed as inhibition of cell growth at 10 uM after 72 hrs by trypan blue assay; type: functional; conditions: for inhibition of growth at 10 µM: read-out: GI
How it was run: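 LNCaP cells were grown in RPMI-1640 with 10% FBS and given a daily dose of compound for 72 h. Cells were then counted in a Burker chamber, with cell number also estimated from dsDNA content at 4 pg DNA/cell. Dead cells were scored with 0.4% trypan blue. Statistics used ANOVA with Bonferroni's test.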

[2] = target: T1, Transient receptor potential cation channel subfamily V member 1 (Homo sapiens, UniProt Q8NER1); test: Antagonist activity at recombinant human TRPV1 expressed in HEK293 cells assessed as inhibition of capsaicin-induced intracellular calcium accumulation preincubated for 5 mins followed by capsaicin addition by Fluo-4-AM probe-based spectrofluorimetric assay; type: cell-based
T1 sequence (Q8NER1 whole entry): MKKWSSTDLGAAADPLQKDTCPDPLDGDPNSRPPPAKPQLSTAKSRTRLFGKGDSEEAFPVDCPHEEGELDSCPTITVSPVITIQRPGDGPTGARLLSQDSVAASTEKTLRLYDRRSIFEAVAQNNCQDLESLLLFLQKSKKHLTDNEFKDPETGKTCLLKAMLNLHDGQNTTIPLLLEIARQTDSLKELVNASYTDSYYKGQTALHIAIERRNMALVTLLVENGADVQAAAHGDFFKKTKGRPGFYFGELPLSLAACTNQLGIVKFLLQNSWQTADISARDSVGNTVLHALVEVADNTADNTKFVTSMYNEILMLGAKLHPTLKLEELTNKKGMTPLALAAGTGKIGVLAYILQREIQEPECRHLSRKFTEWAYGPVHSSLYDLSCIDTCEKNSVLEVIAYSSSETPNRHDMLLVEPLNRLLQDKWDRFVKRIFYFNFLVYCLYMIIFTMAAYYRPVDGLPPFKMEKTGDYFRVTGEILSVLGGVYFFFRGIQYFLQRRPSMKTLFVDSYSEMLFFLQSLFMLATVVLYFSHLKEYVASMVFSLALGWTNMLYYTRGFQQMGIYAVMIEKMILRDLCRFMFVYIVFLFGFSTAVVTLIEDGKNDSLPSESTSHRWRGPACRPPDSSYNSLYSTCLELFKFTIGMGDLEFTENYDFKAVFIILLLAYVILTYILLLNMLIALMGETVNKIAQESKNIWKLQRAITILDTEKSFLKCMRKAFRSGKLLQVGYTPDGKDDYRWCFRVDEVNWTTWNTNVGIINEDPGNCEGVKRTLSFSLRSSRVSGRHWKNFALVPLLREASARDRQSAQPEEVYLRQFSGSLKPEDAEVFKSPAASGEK
How it was run: (§1)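 HEK-293 cells stably expressing the listed TRP channel (human TRPV1; rat TRPM8, TRPA1, TRPV2, TRPV3 or TRPV4) were Fluo-4-AM loaded (4 µM, 1 h, 25 °C) and suspended in Tyrode's buffer pH 7.4. Compound was added 5 min before agonist: icilin 0.25 µM (TRPM8), capsaicin 0.1 µM (TRPV1), AITC 100 µM (TRPA1), LPC 3 µM (TRPV2), thymol 100 µM (TRPV3), 4α-PDD 1 µM (TRPV4). Agonist alone was taken as 100%. IC50 from sigmoidal fit, at least triplicate.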

[3] = target: T2, Transient receptor potential cation channel subfamily V member 2 (Rattus norvegicus, UniProt Q9WUD2); test: Antagonist activity at recombinant rat TRPV2 expressed in HEK293 cells assessed as inhibition of LPC-induced intracellular calcium accumulation preincubated for 5 mins followed by LPC addition by Fluo-4-AM probe-based spectrofluorimetric assay; type: cell-based; how it was run: as §1
T2 sequence (Q9WUD2 whole entry): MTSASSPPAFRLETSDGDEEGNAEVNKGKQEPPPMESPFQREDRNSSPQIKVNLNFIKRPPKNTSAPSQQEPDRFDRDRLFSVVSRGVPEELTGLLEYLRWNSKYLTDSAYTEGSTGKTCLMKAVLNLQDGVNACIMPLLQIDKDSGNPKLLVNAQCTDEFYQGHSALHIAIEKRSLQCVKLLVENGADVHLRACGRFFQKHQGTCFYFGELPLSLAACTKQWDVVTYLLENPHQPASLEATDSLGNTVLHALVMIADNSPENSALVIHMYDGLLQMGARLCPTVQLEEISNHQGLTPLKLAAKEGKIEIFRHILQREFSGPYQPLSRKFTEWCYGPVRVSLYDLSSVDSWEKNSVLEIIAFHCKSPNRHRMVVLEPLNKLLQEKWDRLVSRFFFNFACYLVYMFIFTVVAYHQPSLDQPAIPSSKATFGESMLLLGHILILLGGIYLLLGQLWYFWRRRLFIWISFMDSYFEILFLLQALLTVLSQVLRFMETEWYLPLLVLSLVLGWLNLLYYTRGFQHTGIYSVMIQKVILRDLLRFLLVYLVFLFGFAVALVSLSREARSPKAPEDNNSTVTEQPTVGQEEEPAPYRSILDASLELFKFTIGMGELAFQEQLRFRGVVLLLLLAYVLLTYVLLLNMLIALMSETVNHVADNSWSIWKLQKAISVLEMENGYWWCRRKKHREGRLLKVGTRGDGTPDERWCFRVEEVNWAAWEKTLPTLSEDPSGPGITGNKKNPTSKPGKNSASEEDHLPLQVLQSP

[4] = target: Transient receptor potential cation channel subfamily V member 4 (Rattus norvegicus, UniProt Q9ERZ8); test: Antagonist activity at recombinant rat TRPV4 expressed in HEK293 cells assessed as inhibition of 4alphaPDD-induced intracellular calcium accumulation preincubated for 5 mins followed by 4alphaPDD addition by Fluo-4-AM probe-based spectrofluorimetric assay; type: cell-based; how it was run: as §1
Sequence of Transient receptor potential cation channel subfamily V member 4 (Q9ERZ8 whole entry): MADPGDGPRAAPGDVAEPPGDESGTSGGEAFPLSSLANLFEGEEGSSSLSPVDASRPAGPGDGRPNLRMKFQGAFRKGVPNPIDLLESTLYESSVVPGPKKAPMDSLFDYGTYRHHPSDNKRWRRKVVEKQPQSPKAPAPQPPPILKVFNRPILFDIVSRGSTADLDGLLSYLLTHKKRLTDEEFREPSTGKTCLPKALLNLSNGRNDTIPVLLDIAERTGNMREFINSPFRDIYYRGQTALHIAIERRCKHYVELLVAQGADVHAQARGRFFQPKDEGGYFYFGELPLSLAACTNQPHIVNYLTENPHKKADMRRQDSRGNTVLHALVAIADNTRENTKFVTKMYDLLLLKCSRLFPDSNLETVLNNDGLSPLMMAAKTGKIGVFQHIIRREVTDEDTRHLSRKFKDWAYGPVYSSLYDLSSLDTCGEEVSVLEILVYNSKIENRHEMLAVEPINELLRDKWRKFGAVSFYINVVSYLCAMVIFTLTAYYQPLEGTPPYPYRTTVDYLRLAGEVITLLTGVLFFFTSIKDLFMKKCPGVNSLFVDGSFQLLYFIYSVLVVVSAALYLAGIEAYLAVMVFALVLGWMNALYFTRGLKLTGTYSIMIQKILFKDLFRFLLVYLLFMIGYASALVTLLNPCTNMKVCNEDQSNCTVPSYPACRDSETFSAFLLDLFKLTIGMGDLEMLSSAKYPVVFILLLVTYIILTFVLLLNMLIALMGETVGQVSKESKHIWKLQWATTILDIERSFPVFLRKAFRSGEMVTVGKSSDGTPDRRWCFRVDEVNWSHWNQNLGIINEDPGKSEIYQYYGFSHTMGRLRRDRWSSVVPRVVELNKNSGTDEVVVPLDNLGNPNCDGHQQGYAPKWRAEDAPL

[5] = target: Transient receptor potential cation channel subfamily A member 1 (Rattus norvegicus) (UniProt Q6RI86); test: Antagonist activity at recombinant rat TRPA1 expressed in HEK293 cells assessed as inhibition of AITC-induced intracellular calcium accumulation up to 10 uM preincubated for 5 mins followed by AITC addition by Fluo-4-AM probe-based spectrofluorimetric assay; type: cell-based; how it was run: as §1
Sequence of Transient receptor potential cation channel subfamily A member 1 (Rattus norvegicus) (Q6RI86 whole entry): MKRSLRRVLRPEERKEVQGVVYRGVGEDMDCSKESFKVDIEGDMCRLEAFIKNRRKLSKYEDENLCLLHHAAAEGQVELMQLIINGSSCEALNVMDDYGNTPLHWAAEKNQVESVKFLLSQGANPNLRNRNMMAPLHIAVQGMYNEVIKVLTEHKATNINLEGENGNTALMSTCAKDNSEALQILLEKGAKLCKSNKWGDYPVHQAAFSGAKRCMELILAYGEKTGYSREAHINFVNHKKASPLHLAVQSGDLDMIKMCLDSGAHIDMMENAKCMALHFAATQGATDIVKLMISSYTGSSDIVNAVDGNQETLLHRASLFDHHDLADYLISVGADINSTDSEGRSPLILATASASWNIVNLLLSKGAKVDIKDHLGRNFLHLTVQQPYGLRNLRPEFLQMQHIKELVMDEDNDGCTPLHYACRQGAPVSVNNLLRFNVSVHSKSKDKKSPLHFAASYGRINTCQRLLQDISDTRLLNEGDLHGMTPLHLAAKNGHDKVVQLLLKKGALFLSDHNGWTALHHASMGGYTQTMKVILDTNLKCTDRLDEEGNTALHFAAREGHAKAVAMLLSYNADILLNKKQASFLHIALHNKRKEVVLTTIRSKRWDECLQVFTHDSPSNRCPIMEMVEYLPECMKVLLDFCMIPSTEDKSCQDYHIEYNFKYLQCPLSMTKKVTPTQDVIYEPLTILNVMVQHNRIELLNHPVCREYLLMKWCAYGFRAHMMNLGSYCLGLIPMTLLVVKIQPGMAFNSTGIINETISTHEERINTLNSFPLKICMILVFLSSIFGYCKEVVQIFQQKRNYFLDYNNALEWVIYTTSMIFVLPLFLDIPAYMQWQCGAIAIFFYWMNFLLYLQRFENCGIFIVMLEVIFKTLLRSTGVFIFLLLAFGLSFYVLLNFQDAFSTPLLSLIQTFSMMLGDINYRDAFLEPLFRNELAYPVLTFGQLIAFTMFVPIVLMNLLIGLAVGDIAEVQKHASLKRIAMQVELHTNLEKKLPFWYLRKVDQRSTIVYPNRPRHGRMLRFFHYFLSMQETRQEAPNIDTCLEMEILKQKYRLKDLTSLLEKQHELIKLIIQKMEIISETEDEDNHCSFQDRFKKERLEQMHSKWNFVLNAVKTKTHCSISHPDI

[6] = target: T1, Transient receptor potential cation channel subfamily V member 1; test: Antagonist activity at recombinant human TRPV1 expressed in HEK293 cells assessed as inhibition of capsaicin-induced intracellular calcium accumulation up to 10 uM […] preincubated for 5 mins followed by capsaicin addition by Fluo-4-AM probe-based spectrofluorimetric assay; type: cell-based; how it was run: as §1
[7] = target: T3, Heat sensitive channel TRPV3 (Rattus norvegicus) (UniProt Q4QYD9); test: Antagonist activity at recombinant rat TRPV3 expressed in HEK293 cells assessed as inhibition of thymol-induced intracellular calcium accumulation up to 10 uM preincubated for 5 mins followed by thymol addition by Fluo-4-AM probe-based spectrofluorimetric assay; type: cell-based; how it was run: as §1
T3 sequence (whole entry): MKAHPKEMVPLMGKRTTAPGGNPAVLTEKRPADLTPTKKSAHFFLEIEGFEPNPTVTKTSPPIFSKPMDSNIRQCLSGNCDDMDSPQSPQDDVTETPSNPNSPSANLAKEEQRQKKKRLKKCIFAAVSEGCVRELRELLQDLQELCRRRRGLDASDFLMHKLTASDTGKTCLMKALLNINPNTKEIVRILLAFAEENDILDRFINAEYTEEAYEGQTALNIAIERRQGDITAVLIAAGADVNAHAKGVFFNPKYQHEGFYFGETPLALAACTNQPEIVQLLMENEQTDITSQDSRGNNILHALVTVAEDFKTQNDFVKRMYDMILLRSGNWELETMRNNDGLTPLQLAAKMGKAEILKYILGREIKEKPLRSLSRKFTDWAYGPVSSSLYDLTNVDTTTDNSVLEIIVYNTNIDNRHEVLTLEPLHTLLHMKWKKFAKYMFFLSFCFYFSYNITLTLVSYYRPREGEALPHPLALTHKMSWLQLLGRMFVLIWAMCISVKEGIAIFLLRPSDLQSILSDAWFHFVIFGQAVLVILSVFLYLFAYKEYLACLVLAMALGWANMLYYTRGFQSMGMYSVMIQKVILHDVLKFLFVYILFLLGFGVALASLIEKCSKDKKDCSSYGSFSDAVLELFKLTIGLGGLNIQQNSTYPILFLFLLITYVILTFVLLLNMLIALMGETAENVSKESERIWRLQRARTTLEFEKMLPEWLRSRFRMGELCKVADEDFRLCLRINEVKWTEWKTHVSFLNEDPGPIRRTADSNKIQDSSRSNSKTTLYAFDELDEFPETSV

Sequence of Transient receptor potential cation channel subfamily M member 8 (Q8R455 whole entry): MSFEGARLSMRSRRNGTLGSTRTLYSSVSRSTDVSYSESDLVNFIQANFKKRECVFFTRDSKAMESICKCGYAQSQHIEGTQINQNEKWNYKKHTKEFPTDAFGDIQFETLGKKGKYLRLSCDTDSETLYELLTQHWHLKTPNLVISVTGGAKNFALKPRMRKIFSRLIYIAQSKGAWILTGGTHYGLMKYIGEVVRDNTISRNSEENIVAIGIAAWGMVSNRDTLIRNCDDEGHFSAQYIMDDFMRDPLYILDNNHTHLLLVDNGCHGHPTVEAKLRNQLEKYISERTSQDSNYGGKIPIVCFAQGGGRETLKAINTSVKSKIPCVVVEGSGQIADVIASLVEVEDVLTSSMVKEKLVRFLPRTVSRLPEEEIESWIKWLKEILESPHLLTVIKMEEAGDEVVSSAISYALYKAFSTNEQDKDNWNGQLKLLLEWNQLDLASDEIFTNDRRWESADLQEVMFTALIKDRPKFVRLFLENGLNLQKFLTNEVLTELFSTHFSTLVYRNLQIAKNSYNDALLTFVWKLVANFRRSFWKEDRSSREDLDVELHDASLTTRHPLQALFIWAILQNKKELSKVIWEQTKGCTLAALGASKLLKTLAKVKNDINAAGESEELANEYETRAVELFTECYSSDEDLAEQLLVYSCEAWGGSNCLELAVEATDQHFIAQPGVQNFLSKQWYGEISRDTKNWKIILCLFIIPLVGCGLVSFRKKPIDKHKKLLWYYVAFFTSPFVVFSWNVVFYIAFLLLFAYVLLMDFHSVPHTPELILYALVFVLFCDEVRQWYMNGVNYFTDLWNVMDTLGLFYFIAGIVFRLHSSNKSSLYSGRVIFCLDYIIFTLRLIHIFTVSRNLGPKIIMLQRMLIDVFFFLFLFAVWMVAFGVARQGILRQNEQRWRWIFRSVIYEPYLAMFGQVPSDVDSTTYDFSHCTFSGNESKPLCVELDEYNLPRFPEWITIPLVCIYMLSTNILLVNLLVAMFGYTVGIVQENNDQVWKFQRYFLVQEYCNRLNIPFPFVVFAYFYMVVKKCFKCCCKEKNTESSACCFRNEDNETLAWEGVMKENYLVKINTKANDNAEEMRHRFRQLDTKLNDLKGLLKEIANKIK

| Compound | EC50 [1] | growth inhibition (GI) (LNCaP) | IC50 [2] [µM] | IC50 [3] [µM] | IC50 [4] [µM] | inhibition [5] | inhibition [6] | inhibition [7] | inhibition of growth at 10 µM (LNCaP) [%] |
| --- | --- | --- | --- | --- | --- | --- | --- | --- | --- |
| COc1cc(/C=C2\NC(=O)[C@@H]3Cc4c(OC)c(C)c(OC)c(OC)c4[C@@H](c4ccccc4)N3C2=O)c(OC)c(C)c1OC | Not Active | Active | 68.9 | 12.4 | > 100 | inactive | inactive | inactive |  |
| COc1cc2c(cc1OC)[C@H](c1ccccc1)N(C(=O)N1CCc3cc(OC)c(OC)cc3[C@@H]1c1ccccc1)CC2 (racemic) | Not Active | Active | 53 | 51.9 | 82.6 | inactive | inactive | inactive |  |
| COc1cc2c(cc1OC)[C@H](c1ccc(F)cc1)N(C(=O)N1CCc3cc(OC)c(OC)cc3[C@@H]1c1ccc(F)cc1)CC2 (racemic) | Not Active |  | 68.5 | 94.3 | 96.2 | inactive | inactive | inactive | 64.3 |
| COc1cc2c(cc1OC)[C@H](c1ccc(Cl)cc1)N(C(=O)N1CCc3cc(OC)c(OC)cc3[C@@H]1c1ccc(Cl)cc1)CC2 (racemic) | Not Active |  | 49.7 | 54.9 | 81.5 | inactive | inactive | inactive | 50.4 |
